# DENV2 CPE – inhibitors of DENV2 cytopathic effect | CPE inhibition, % at 9.99 µM | AID 651640 | actives 1.7% (n = 350,000) | DENV2-infected cells, cytopathic effect rescue, plate reader; in the data active = CPE inhibition above about 20%, passing the limit was not always enough; inconclusive = no clear call, values can overlap the other calls; tested in BHK-21 cells;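 also: 0% = median of neutral control wells and 100% = median of positive control wells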
# SIRT5 block – sirtuin-5 (human) deacylase inhibition. Q9NXA8. Purified SirT5, succinyl-peptide AMC, trypsin-coupled fluorescence. inhibition, % at 15 µM. actives 1.1% (n = 330,000). AID 652115; in the data active = inhibition above about 15%; inconclusive = no clear call, values can overlap the other calls
# Target sequence (Q9NXA8 whole entry, looked up): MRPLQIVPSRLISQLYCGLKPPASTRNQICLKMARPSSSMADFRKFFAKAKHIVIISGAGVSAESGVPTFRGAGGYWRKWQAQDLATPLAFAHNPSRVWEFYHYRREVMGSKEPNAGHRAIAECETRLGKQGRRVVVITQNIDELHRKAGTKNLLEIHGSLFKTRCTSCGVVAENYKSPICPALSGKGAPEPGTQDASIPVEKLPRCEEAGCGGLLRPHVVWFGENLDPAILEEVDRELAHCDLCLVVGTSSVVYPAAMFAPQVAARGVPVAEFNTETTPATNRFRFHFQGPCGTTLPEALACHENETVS
# E-selectin induc – induces E-selectin expression in human endothelial cells | P16581 | HUVEC E-selectin immunofluorescence imaging; normalized: neutral wells 0, TNF-alpha wells 100 | activation, % at 7.58 µM | actives 0.37% (n = 260,000);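 active = mean E-selectin-positive cell signal at least 10% of the positive control, reached in at least 60% of replicates, without over 20% cell loss; inconclusive = no rule given, readout overlaps actives, possibly toxicity-flagged; inactive = the rest, including those meeting only one limit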
#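 Read-out basis: % PE-positive cells; Test system: HUVEC primary endothelial cells; Technique: immunofluorescence imaging; Dosing: single-point compound dose.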
# Active calls of the source: *; ? = inconclusive; · = no result shown; ! = not confirmed by another sample. Most compounds without a hit are left out; they make up all but 2.8% or so of the library.
SMILES,DENV2 CPE,SIRT5 block,E-selectin induc
CC(=O)N1[C@@H](CO)[C@@H](c2ccccc2)C12CN(C(=O)c1ccccc1)C2,-3,-2,0
Cc1nc2ccccc2c(=O)n1-c1ccc(NS(=O)(=O)c2ccc(F)cc2)cc1,4,-4,0
COCC(=O)Nc1ccc2c(c1)OC[C@H](C)N(Cc1ccccc1OC)C[C@@H](C)[C@H](OC)CN(C)C2=O,-9,1,0
Cc1ccc(S(=O)(=O)N(C)C[C@@H]2OCCCC[C@H](C)Oc3ccc(NS(=O)(=O)c4ccc(F)cc4)cc3C(=O)N([C@@H](C)CO)C[C@@H]2C)cc1,2,20*,0
C[C@@H]1CN([C@@H](C)CO)C(=O)c2cc(NS(=O)(=O)c3cccs3)ccc2O[C@@H]1CN(C)S(C)(=O)=O,12,-3,154*
Cc1ccc(Nc2nc(NCCO)nc(N3CCCC3)n2)cc1,60*,·,1
C[C@H]1CN([C@@H](C)CO)C(=O)c2cc(NC(=O)C3CCCCC3)ccc2O[C@H]1CN(C)Cc1ccc(C(=O)Nc2ccccc2N)cc1,-2,1,29*
COCC(=O)N[C@H]1CC[C@H](CC(=O)NCc2ccccc2OC)O[C@H]1CO,-5,1,0
Cn1c(=N)n(CC(=O)c2ccc(Br)cc2)c2ccccc21,66*,-2,·
C[C@@H]1CCCCO[C@H](CN(C)C(=O)Nc2ccc(C(F)(F)F)cc2)[C@@H](C)CN([C@H](C)CO)C(=O)c2cc(NS(=O)(=O)c3ccccc3)ccc2O1,37*,3,0
COc1ccc2c3c([nH]c2c1)[C@H](CO)N(Cc1cccc(Cl)c1)CC31CCN(C(C)=O)CC1,11,·,-1
CS(=O)(=O)N1CC2(C1)[C@@H](c1ccccc1)[C@@H](CO)N2CCC(F)(F)F,20*,-6,0
Cc1ccc(S(=O)(=O)NNC(=O)c2cccc(O)c2)cc1,2,0,73*
O=C(Nc1ccc(F)cc1)C(c1cccc(F)c1)N1CCN(C(=O)c2ccco2)CC1 (centres undefined),47*,0,0
Cc1ccc(S(=O)(=O)NCc2ccccc2)cc1C(=O)N1CCN(S(=O)(=O)c2ccccc2F)CC1,58*,·,0
CN(C)CCCNC(=O)C[C@H]1CC[C@H](NC(=O)Cc2cccnc2)[C@@H](CO)O1,-9,7,0
COc1cccc(S(=O)(=O)N2CCC3(CC2)CN[C@H](CO)c2[nH]c4cc(OC)ccc4c23)c1,-17,·,0
C[C@@H]1CN([C@H](C)CO)C(=O)c2cc(N(C)C)ccc2O[C@@H](C)CCCCO[C@H]1CN(C)C(=O)Nc1cccc2ccccc12,13,0,·
COc1ccccc1NC(=O)N1C[C@H]2[C@@H](c3ccccc31)[C@@H](CO)N2C(=O)C1CC1,-8,-1,0
CN(CC(=O)Nc1ccccc1Cl)C(=O)COC(=O)/C=C/c1cccs1,-9,4,·
COc1ccc(S(=O)(=O)Nc2ccc3c(c2)C(=O)N([C@H](C)CO)C[C@H](C)[C@H](CN(C)S(=O)(=O)c2ccc(F)cc2)OCCCC[C@H](C)O3)cc1,-2,14,0
C[C@@H]1CN([C@@H](C)CO)C(=O)c2cccc(NC(=O)C3CCCCC3)c2O[C@H]1CN(C)Cc1ccc(C(F)(F)F)cc1,-2,6,10
COc1ccc(CN2C(=O)C(CC(=O)NCCc3ccccn3)CC(C(=O)N(C)C)=C2C)cc1 (centres undefined),3,1,-1
CSc1ccccc1OCc1cc(C(=O)NCCN2CCCC(O)C2)no1 (centres undefined),1,-1,0
O=C(NNS(=O)(=O)c1ccc(F)cc1)c1cccc(O)c1,6,17*,·
SMILES,DENV2 CPE,SIRT5 block,E-selectin induc
C/C=C/c1ccc2c(c1)O[C@@H](CN(C)S(=O)(=O)c1ccc(C)cc1)[C@@H](C)CN([C@@H](C)CO)S2(=O)=O,3,3,0
COCC(=O)N(C)C[C@H]1Oc2ncc(Br)cc2C(=O)N([C@@H](C)CO)C[C@H]1C,-2,17*!,-1
O=C(C[C@@H]1CC[C@@H]2[C@H](COC[C@H](O)CN2Cc2cccc(C(F)(F)F)c2)O1)NCc1ccncc1,-5,3,0
COc1ccccc1C=NNC(=O)c1ccccc1OCCOc1ccccc1,75*,-3,1
O=S(=O)(N[C@H]1CC[C@H](CCn2cc(-c3cccc(F)c3)nn2)O[C@H]1CO)c1ccc(F)cc1,-6,25*,-1
O=S1(=O)[C@H]2C[C@@H]3C=C[C@@]2(CN1Cc1ccc(Cl)cc1)O3,?,-1,·
CCN1C(=O)[C@H]2[C@@H](c3ccc(OC)cc3)N[C@]3(CCCN(Cc4cccn4C)C3=O)[C@H]2C1=O,-3,-2,0
Cc1noc(C)c1NC(=O)Nc1ccc2c(c1)C(=O)N([C@H](C)CO)C[C@H](C)[C@@H](CN(C)C(=O)Nc1ccccc1)OCCCC[C@H](C)O2,10,-2,0
C[C@H]1CN([C@@H](C)CO)C(=O)c2c(c3ccccc3n2C)-c2ccccc2CO[C@@H]1CN(C)Cc1ccc(Oc2ccccc2)cc1,-8,1,0
C[C@H]1CN([C@@H](C)CO)C(=O)Cc2cc(NC(=O)Nc3cccc4ccccc34)ccc2O[C@H]1CN(C)C(=O)Nc1ccc2c(c1)OCO2,3,2,0
O=C(NC1CCC1)[C@H]1[C@H](CO)[C@H]2Cn3c(ccc(C4=CCCC4)c3=O)[C@H]2N1C(=O)C1CCCC1,-2,-4,0
C[C@H]1CN([C@@H](C)CO)C(=O)c2cc(Br)cnc2O[C@H]1CN(C)C(=O)NC1CCCC1,·,·,0
CC(C)CC#Cc1ccc2c(c1)O[C@@H](CN(C)C(=O)CC1CC1)[C@H](C)CN([C@@H](C)CO)S2(=O)=O,2,11,1
CO[C@H]1CN(C)C(=O)c2cc(NC(=O)CC(F)(F)F)ccc2OC[C@@H](C)NC[C@@H]1C,-8,-4,1
CC(=O)N(C)C[C@H]1Oc2ncc(/C=C/c3ccccc3)cc2C(=O)N([C@H](C)CO)C[C@@H]1C,0,-14,0
O=C(CC(F)(F)F)N1C[C@@H]2[C@H](c3ccccc31)[C@@H](CO)N2C(=O)CN1CCOCC1,53*,-3,0
C[C@@H]1CCCCO[C@@H](CN(C)C(=O)Cc2ccccc2)[C@H](C)CN([C@@H](C)CO)C(=O)c2cc(NC(=O)c3ccncc3)ccc2O1,-5,-1,0
Cc1noc(C)c1NC(=O)Nc1cccc2c1O[C@@H](CN(C)Cc1ccc(Oc3ccccc3)cc1)[C@@H](C)CN([C@H](C)CO)C2=O,-3,37*,0
Brc1ccc(OCc2nnc(SCC3CCCCC3)o2)cc1,29*,0,0
C[C@H](CO)N1C[C@H](C)[C@@H](CN(C)Cc2ccc(F)cc2)Oc2cc(C#CC3CC3)ccc2S1(=O)=O,6,13,·
O=C(CC(F)(F)F)N1C[C@H]2[C@@H](c3ccccc31)[C@@H](CO)N2C(=O)C1CCCCC1,13,-1,1
O=C(NNS(=O)(=O)c1ccccc1)c1ccc(F)cc1,3,-2,·
C[C@H](CO)N1C[C@H](C)[C@@H](CN(C)CC2CC2)Oc2cc(-c3ccc(F)cc3)ccc2S1(=O)=O,-5,3,·
Cc1ccc(S(=O)(=O)NCc2ccccc2)cc1C(=O)N1CCCCC1,2,1,-1
COc1ccc(C(C)(O)c2nc(-c3ccc(OC)c(OC)c3)cs2)cc1 (centres undefined),-10,1,0
